Activity calls are given as the source filed them.
Tests used:
[1] = Drug uptake in BALB/c mouse small intestine implanted with mouse 4T1 cells assessed per gram of tissue at 0.18 mg/kg, ip after 24 hrs by HPLC-based fluorescence analysis; assay type: ADME, organism-based; settings: in vivo
Method in brief: (§1)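 Female BALB/c mice with 4T1 cells (1 × 10^6 in HBSS) implanted in left rear thigh; single i.p. dose, 7 in ethanol/PEG400/H2O (2/3/5) with 0.1% DMSO, mono-L-aspartyl chlorin e6 in saline; kept dark until sacrifice. Tissues washed, frozen, homogenized in CH3OH/DMSO/H2O (32/8/1), centrifuged 2300×g; supernatant analysed by HPLC with fluorescence detection; three animals per time point.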

Heart [2] = assay: Drug uptake in BALB/c mouse heart implanted with mouse 4T1 cells assessed per gram of tissue at 0.18 mg/kg, ip after 72 hrs by HPLC-based fluorescence analysis; assay type: ADME, organism-based; settings: in vivo
Method in brief: (§2)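 Female BALB/c mice bearing 4T1 thigh tumours received an i.p. dose in ethanol/PEG400/H2O (2/3/5) with 0.1% DMSO, or in saline, and were kept dark until killed. Tissues were weighed (100 mg), homogenised in CH3OH/DMSO/H2O (32/8/1) and centrifuged twice at 2300×g at 4°C. Supernatants were analysed by HPLC with fluorescence detection (λex 404/λem 654 nm or λex 400/λem 666 nm). n = 3 per time point.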

T98G = assay: Photocytotoxicity against human T98G cells assessed as cell survival preincubated for 24 hrs followed by irradiation at 16 J/cm2 measured at 24 hrs by WST-8 assay; assay type: functional, cell-based; settings: light or radiation study
Method in brief: (§3)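 Cells (5 × 10^3/well) in DMEM with 10% FCS, 24 h at 37°C, 5% CO2; photosensitizer 1–50000 nM (1% DMSO final) for 24 h, washed, fresh medium. Irradiated with 100-W halogen lamp through λ>500 nm or λ>600 nm cutoff filter to 16 J·cm−2; WST-8 absorbance at 450 nm 24 h later, survival normalized to no-drug wells.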

Spleen [3] = assay: Drug uptake in BALB/c mouse spleen implanted with mouse 4T1 cells assessed per gram of tissue at 0.18 mg/kg, ip after 48 hrs by HPLC-based fluorescence analysis; assay type: ADME, organism-based; settings: in vivo; method in brief: as §1
HeLa = assay: Drug uptake in human HeLa cells at 0.1 uM after 24 hrs by spectrophotometrical analysis; assay type: ADME, cell-based
Method in brief: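 HeLa cells (2.5 × 10^6/well) in DMEM with 10% FCS, preincubated 24 h at 37°C; photosensitizer added to 0.1 µM final (1% DMSO) for 24 h, two wells each. Cells washed twice with PBS, lysed in DMSO, Soret-band absorbance read against DMSO calibration; mean of three replicate experiments.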

Urinary bladder = assay: Drug uptake in BALB/c mouse bladder implanted with mouse 4T1 cells assessed per gram of tissue at 0.18 mg/kg, ip after 6 hrs by HPLC-based fluorescence analysis; assay type: ADME, organism-based; settings: in vivo; method in brief: as §2
[4] = Induction of reactive oxygen generation assessed as quantum yield of hydrogen peroxide generation in O2 saturated PBS containing 1% DMSO under photoirradiation by spectrometry relative to control hematoporphyrin; assay type: physicochemical; settings: buffer
Method in brief: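 Photosensitizer (1.00 µM) with HPF (2.00 µM) in PBS containing 1% DMSO, oxygenated 1 min, irradiated with 100-W halogen lamp through λ>500 nm cutoff filter at 37°C; hematoporphyrin as reference.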

Spleen [5] = assay: Drug uptake in BALB/c mouse spleen implanted with mouse 4T1 cells assessed per gram of tissue at 0.18 mg/kg, ip after 12 hrs by HPLC-based fluorescence analysis; assay type: ADME, organism-based; settings: in vivo; method in brief: as §1
Lung = assay: Drug uptake in BALB/c mouse lung implanted with mouse 4T1 cells assessed per gram of tissue at 0.18 mg/kg, ip after 48 hrs by HPLC-based fluorescence analysis; assay type: ADME, organism-based; settings: in vivo; method in brief: as §2
Liver [6] = assay: Drug uptake in BALB/c mouse liver implanted with mouse 4T1 cells assessed per gram of tissue at 0.18 mg/kg, ip after 12 hrs by HPLC-based fluorescence analysis; assay type: ADME, organism-based; settings: in vivo; method in brief: as §2
Plasma = assay: Drug uptake in BALB/c mouse plasma implanted with mouse 4T1 cells at 0.045 mg/kg, ip after 1 to 24 hrs by HPLC analysis; assay type: ADME, organism-based; settings: in vivo
Mus musculus = assay: Drug uptake in mouse 4T1 cells implanted BALB/c mouse assessed as time for drug accumulation at 0.045 to 0.36 mg/kg, ip administered for 48 hrs followed by irradiation at 40 mW/cm2; settings: in vivo
Kidney = assay: Drug uptake in BALB/c mouse kidney implanted with mouse 4T1 cells assessed per gram of tissue at 0.18 mg/kg, ip after 48 hrs by HPLC-based fluorescence analysis; assay type: ADME, organism-based; settings: in vivo; method in brief: as §2
[7] = Drug uptake in BALB/c mouse small intestine implanted with mouse 4T1 cells assessed per gram of tissue at 0.18 mg/kg, ip after 12 hrs by HPLC-based fluorescence analysis; assay type: ADME, organism-based; settings: in vivo; method in brief: as §1
Heart [8] = assay: Drug uptake in BALB/c mouse heart implanted with mouse 4T1 cells assessed per gram of tissue at 0.18 mg/kg, ip after 6 hrs by HPLC-based fluorescence analysis; assay type: ADME, organism-based; settings: in vivo; method in brief: as §2
4T1 [9] = assay: Antitumor activity against mouse 4T1 cells implanted in BALB/c mouse at 0.18 mg/kg, ip assessed as tumor growth inhibition administered for 48 hrs followed by irradiation at 40 mW/cm2 for 20.1 mins measured after 5 days by Vernier calipers; assay type: functional, organism-based
Method in brief: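 Female BALB/c mice carried 4T1 thigh tumours (1 × 10^6 cells) of 50–60 mm3. They were dosed i.p. at 250–31.25 nmol·kg−1 in ethanol/PEG400/H2O (2/3/5) containing 0.1% DMSO and kept dark. At 48 h the tumour was irradiated with a 100-W halogen lamp at 40 mW·cm−2 for 20.1 min. Tumour size was measured daily by caliper as length × width²/2 and normalised to day 0.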

4T1 [10] = assay: Photocytotoxicity against mouse 4T1 cells assessed as cell survival preincubated for 24 hrs followed by irradiation at 16 J/cm2 measured at 24 hrs by WST-8 assay; assay type: functional, cell-based; settings: 4T1, light or radiation study; method in brief: as §3
4T1 [11] = assay: Drug uptake in mouse 4T1 cells implanted in BALB/c mouse assessed per gram of tissue at 0.18 mg/kg, ip after 12 hrs by HPLC-based fluorescence analysis; assay type: ADME, organism-based; settings: in vivo; method in brief: as §1
Liver [12] = assay: Drug uptake in BALB/c mouse liver implanted with mouse 4T1 cells assessed per gram of tissue at 0.18 mg/kg, ip after 72 hrs by HPLC-based fluorescence analysis; assay type: ADME, organism-based; settings: in vivo; method in brief: as §2
Zone of skin = assay: Drug uptake in BALB/c mouse skin implanted with mouse 4T1 cells assessed per gram of tissue at 0.18 mg/kg, ip after 24 hrs by HPLC-based fluorescence analysis; assay type: ADME, organism-based; settings: in vivo; method in brief: as §1
Heart [13] = assay: Drug uptake in BALB/c mouse heart implanted with mouse 4T1 cells assessed per gram of tissue at 0.18 mg/kg, ip after 12 hrs by HPLC-based fluorescence analysis; assay type: ADME, organism-based; settings: in vivo; method in brief: as §2

CN1CC2C3=N/C(=C(/c4c(F)c(F)c(S[C@@H]5O[C@H](CO)[C@@H](O)[C@H](O)[C@H]5O)c(F)c4F)C4=N/C(=C(/c5c(F)c(F)c(F)c(F)c5F)c5ccc([nH]5)/C(c5c(F)c(F)c(S[C@@H]6O[C@H](CO)[C@@H](O)[C@H](O)[C@H]6O)c(F)c5F)=C5/C=CC(=N5)C3c3c(F)c(F)c(F)c(F)c3F)C=C4)C2C1 (stereo partly specified)
Drug uptake [1]: 39 ng/g | Drug uptake (Heart [2]): 3.3 ng | EC50 (T98G): 0.5 nM | Drug uptake (Spleen [3]): 14 ng | Drug uptake (HeLa): Active | Drug uptake (Urinary bladder): 90 ng/g | Ratio [4]: 0.18 | Drug uptake (Spleen [5]): 55 ng | Drug uptake (Lung): 11 ng | Drug uptake (Liver [6]): 60 ng/g | Drug uptake (Plasma): Active | Time (Mus musculus): 48 h | Drug uptake (Kidney): 5 ng | Drug uptake [7]: 80 ng | Drug uptake (Heart [8]): 24 ng/g | Activity (4T1 [9]): Active | EC50 (4T1 [10]): 0.5 nM | Drug uptake (4T1 [11]): 4 ng/g | Drug uptake (Liver [12]): 14 ng | Drug uptake (Zone of skin): 0 ng | Drug uptake (Heart [13]): 6 ng/g

— ChEMBL document CHEMBL3734686, “Synthesis, Photophysical Properties, and Biological Evaluation of trans-Bisthioglycosylated Tetrakis(fluorophenyl)chlorin for Photodynamic Therapy” (J Med Chem, 2015)
